An excerpt weighted towards active compounds, which were near 0.59% of everything screened.
TRPML3 agonist: activates the human TRPML3 channel; Q8TDD5; HEK293 TRPML3-YFP, Fluo-8 calcium fluorescence; 100% = the carbachol control signal; activation, % at 3 µM; actives 0.29% (n = 220,000);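 active = activation above its plate's cutoff, the mean activation of the plate's test wells plus 3 SD, cut at about 12% in these data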;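 note: 0% = DMSO only wells and 100% = carbachol wells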
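Test system: TRPML3-YFP stable HEK293 cells. Doses: single point at 3 µM. Incubation: dye loading 1 h 37 °C then 30 min ambient, 125 s read. Signal: Fluo-8 calcium dye fluorescence, ex 470-495, em 515-575 nm. Measure: percent activation from peak-to-basal fluorescence ratio, scaled between DMSO and carbachol.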
zfTRPN1 agonist: agonists of zebrafish TRPN1 channel; HEK293 zebrafish TRPN1-YFP, Fluo-8 calcium fluorescence; 100% = response to 87 µM carbachol; activation, % at 3 µM; actives 0.18% (n = 220,000); AID 1424;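 active = activation above its plate's cutoff, the mean activation of test wells on that plate plus 3 SD, cut at about 19% in these data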;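 note: 0% = DMSO alone and 100% = 87 µM carbachol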
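System: zebrafish TRPN1-YFP in HEK293 cells / Dosing: 3 µM single point / Timing: dye loading 1 h at 37 °C, then 30 min room temperature / Signal: Fluo-8 calcium fluorescence, excitation 470-495 nm, emission 515-575 nm / Read-out basis: percent activation from peak over basal fluorescence ratio, control-normalized / Control set: high carbachol 87 µM, low DMSO alone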
OXTR potentiator: potentiates the human oxytocin receptor response; AID 2445; activation, % at 3 µM; CHO-OTR cells, Fluo-8 calcium fluorescence, potentiator mode; 0% = oxytocin EC15, 100% = EC100; P30559; actives 0.061% (n = 320,000);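 active = activation above that plate's cutoff, the mean activation of tested compounds plus 3 SD, cut at about 6.6% in these data, passing the limit was not always enough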;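 note: 100% uses oxytocin at 75 nM as the full agonist control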
Target sequence (P30559 whole entry, looked up): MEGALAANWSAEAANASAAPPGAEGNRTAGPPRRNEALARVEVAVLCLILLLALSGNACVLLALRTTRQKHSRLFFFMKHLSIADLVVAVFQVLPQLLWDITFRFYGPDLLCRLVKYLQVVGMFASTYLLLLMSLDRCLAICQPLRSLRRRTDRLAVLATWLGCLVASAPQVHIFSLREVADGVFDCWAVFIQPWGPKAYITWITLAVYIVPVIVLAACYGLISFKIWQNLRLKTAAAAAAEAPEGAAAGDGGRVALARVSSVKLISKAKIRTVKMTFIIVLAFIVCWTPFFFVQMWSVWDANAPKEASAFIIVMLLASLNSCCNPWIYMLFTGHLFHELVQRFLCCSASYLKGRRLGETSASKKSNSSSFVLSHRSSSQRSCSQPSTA
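Assay system: CHO-OTR cells, human receptor / Also added: oxytocin at about EC15, sub-maximal agonist stimulus / Dosing: single dose, 3.0 µM nominal final compound concentration / Incubation: 6 min pre-incubation, 100 s read / Technique: Fluo-8 calcium dye fluorescence / Read-out: % activation vs EC15 and EC100 oxytocin / Benchmarks: EC15 oxytocin low, 75 nM oxytocin high / Replicates: singlicate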
OXTR ag: activates the human oxytocin receptor. P30559. CHO-OTR cells, Fluo-8 calcium fluorescence; normalized: DMSO 0%, oxytocin 100%. activation, % at 3 µM. actives 0.32% (n = 320,000). AID 2435;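 active = activation above the mean of all tested compounds plus 3 SD, cutoff set per screening run, cut at about 20% in these data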;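 note: peak over basal fluorescence ratio from a 100 s FLIPR kinetic read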
V1R ag counter: counter-screen for oxytocin receptor agonists: human V1a receptor agonists | P37288 | CHO-V1R cells, Fluo-8 calcium fluorescence, agonist mode; 0% DMSO, 100% 3 nM vasopressin | activation, % at 3 µM | actives 0.25% (n = 320,000) | AID 2797;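 active = activation above the mean activation of all tested compounds plus 3 SD, per screening run, cut at about 20% in these data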;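 note: signal is peak over basal fluorescence ratio across a 100 second FLIPR read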
Numbers without * were called inactive; / = no result given.

SMILES | TRPML3 agonist | zfTRPN1 agonist | OXTR potentiator | OXTR ag | V1R ag counter
CCN1C(N(C)CCc2c[nH]c3ccccc23)=N[C@@H](c2cccc(C(F)(F)F)c2)C(C(=O)OC)=C1C | / | / | -10.1 | 22.7* | 6.8
N#C/C(=N\Nc1ccccc1)C(N)=S | 2.4 | 4.8 | -11.9 | 5.3 | 7.5
Cc1cnc(NC(=O)CSc2ncc(-c3ccccc3)n2Cc2ccco2)s1 | 10.3 | 17.0 | -34.3 | 25.9* | 29.5*
CC(=O)Nc1ccc(N2C(=O)c3cccc4c(O)ccc(c34)C2=O)cc1 | / | / | -27.2 | 172.4* | 173.7*
Cc1cccc(CNS(=O)(=O)c2csc(C(N)=O)c2)c1 | / | / | -9.0 | -0.2 | 1.0
COc1cc(/C=C2\SC(=S)N(NS(=O)(=O)c3ccccc3)C2=O)ccc1O | 16.7* | 24.9* | -8.4 | 23.6* | 40.7*
COc1ccc(S(=O)(=O)NN(C)C)cc1N(C)S(=O)(=O)c1ccc(Cl)cc1 | 0.4 | 0.8 | -4.7 | 0.1 | -0.3
Cc1n[nH]c(C)c1N1C(=O)c2cccc3c(N4CCCCCC4)ccc(c23)C1=O | 86.0* | 125.4* | -24.1 | 146.1* | 150.5*
O=C(Nc1cccnc1)c1ccc(COc2cc(Cl)ccc2Cl)o1 | -0.4 | 0.3 | -21.7 | 4.4 | 7.0
CCCCn1c(N)c(N(CC)C(=O)c2cccc(S(=O)(=O)N3CCN(C)CC3)c2)c(=O)[nH]c1=O | / | / | -11.5 | -0.7 | -0.2
COc1cc(OC)cc(C(=O)NCCS(=O)(=O)N2CCN(Cc3ccccc3)CC2)c1 | / | / | -1.2 | -1.1 | 3.2
O=C1c2ccccc2-c2onc3ccc(NCCCn4ccnc4)c1c23 | -0.6 | -1.0 | -11.4 | 82.0* | 44.8*
N#Cc1cc(C(=O)c2cc(F)ccc2O)cn(-c2nccs2)c1=O | 22.5* | 28.3* | -18.2 | 134.5* | 84.4*
CCN1C(=O)/C(=C/c2ccc(N3CCCC3)cc2)NC1=S | 10.6 | 41.9* | -19.8 | 109.6* | 91.1*
CC(C)(C)CC(=O)Nc1nnc(C(F)(F)F)s1 | 0.4 | 0.0 | -16.6 | -1.4 | -1.0
COc1cc2c(cc1NC(=O)Nc1ccc(F)cc1)oc1ccccc12 | 1.0 | 1.9 | -8.4 | 0.3 | -0.3
CCc1ccc(/C=N/NC(=O)c2nnn(-c3nonc3N)c2C(C)C)cc1 | / | / | -5.9 | 55.3* | 47.4*
O=C1c2ccccc2C(=O)N1c1ccc(Cl)cc1 | 0.2 | -1.8 | -8.9 | -2.4 | -0.3
N#C/C(=C\c1ccccn1)c1nc2ccccc2s1 | 7.5 | 26.2* | -16.1 | 27.5* | 30.6*
Cc1ccc(S(=O)(=O)c2nnn3c2nc(NCCCN2CCCC2=O)c2ccccc23)cc1C | / | / | -8.0 | 0.9 | 3.1
N=C1/C(=C\c2coc3ccccc3c2=O)C(=O)N=C2SC(c3ccncc3)=NN12 | 33.7* | 61.1* | -8.3 | 92.2* | 98.3*
CC1=NN(c2ccc(C)cc2C)C(=O)C1C(c1ccccc1O)C1C(=O)N(c2ccc(C)cc2C)N=C1C (stereo not drawn) | 0.7 | 0.2 | -0.2 | 0.6 | 0.3
COc1ccccc1S(=O)(=O)Nc1cccc(S(=O)(=O)N2CCCC2)c1 | / | / | -5.0 | 3.5 | 1.2
Cc1ccc(C2=NN(S(=O)(=O)c3ccccc3)C(c3ccco3)C2)cc1 (stereo not drawn) | / | / | 1.5 | -0.5 | 0.7
CN1CCC(N(C)S(=O)(=O)c2ccc(NC(=O)COc3ccc(F)cc3)cc2)CC1 | / | / | -3.0 | 4.5 | 2.8
Cc1ccc(S(=O)(=O)N(Cc2ccccc2)Cc2ccco2)cc1 | 44.9* | -0.7 | -21.5 | -1.5 | 0.3
COc1ccc(Cc2nnc(NC(=O)CSc3ccc(C)cc3)s2)cc1OC | 1.8 | 10.1 | -27.9 | 56.9* | 77.3*
